From ChEMBL document CHEMBL5137029, “Chemically Tuning Resveratrol for the Effective Killing of Gram-Positive Pathogens” (J Nat Prod, 2022)
Converted amounts (≈) assume the structure as drawn. The source made the active and inactive calls. The rule behind the calls is not given here.

Legend:
Bacillus cereus [1] = test: Antibacterial activity against Bacillus cereus ATCC 14579 incubated for 20 hrs by CLSI based broth microdilution method; type: functional
Bacillus cereus [2] = test: Antibacterial activity against Bacillus cereus ATCC 10987 incubated for 20 hrs by CLSI based broth microdilution method; type: functional
Enterococcus faecalis [3] = test: Antibacterial activity against Enterococcus faecalis LMG 08222 incubated for 20 hrs by CLSI based broth microdilution method; type: functional
Enterococcus faecalis [4] = test: Antibacterial activity against Enterococcus faecalis LMG 16216 incubated for 20 hrs by CLSI based broth microdilution method; type: functional
Enterococcus faecalis [5] = test: Antibacterial activity against Enterococcus faecalis V583 incubated for 20 hrs by CLSI based broth microdilution method; type: functional
Staphylococcus aureus [6] = test: Antibacterial activity against Staphylococcus aureus LMG 8224 incubated for 20 hrs by CLSI based broth microdilution method; type: functional
Staphylococcus aureus [7] = test: Antibacterial activity against Staphylococcus aureus LMG 10147 incubated for 20 hrs by CLSI based broth microdilution method; type: functional
Staphylococcus aureus [8] = test: Antibacterial activity against Staphylococcus aureus LMG 15975 incubated for 20 hrs by CLSI based broth microdilution method; type: functional
Clostridium beijerinckii = test: Antibacterial activity against Clostridium beijerinckii B504 incubated for 24 hrs by CLSI based broth microdilution method; type: functional
Clostridium botulinum = test: Antibacterial activity against Clostridium botulinum CECT551 incubated for 24 hrs by CLSI based broth microdilution method; type: functional
Clostridioides difficile = test: Antibacterial activity against Clostridium difficile CECT531 incubated for 24 hrs by CLSI based broth microdilution method; type: functional
[9] = Antibacterial activity against Clostridium-ihumii AP5 incubated for 24 hrs by CLSI based broth microdilution method; type: functional
Clostridium perfringens = test: Antibacterial activity against Clostridium perfringens CECT376 incubated for 24 hrs by CLSI based broth microdilution method; type: functional
Clostridium tetani = test: Antibacterial activity against Clostridium tetani CECT 4629 incubated for 24 hrs by CLSI based broth microdilution method; type: functional
[10] = Cytotoxicity against human MRC5 cells assessed as cellular metabolism incubated for 72 hrs by MTT assay; type: toxicity, cell-based
Method in brief: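 MRC-5 cells in DMEM (1 g/L glucose) with 10% heat-inactivated FBS, 2 mM glutamine, penicillin/streptomycin, at 37 °C, 5% CO2. 5 × 10^3 cells/well seeded with increasing compound concentrations, 72 h. MTT added for 4 h, formazan dissolved in DMSO, A570 read. Sigmoidal fit for 50% growth reduction vs untreated; three independent experiments in triplicate.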

[11] = (§1) Hemolytic activity in human erythrocytes at […] incubated for 1 hrs; type: toxicity, cell-based, Erythrocyte; details: erythrocytes, read-out: Activity
Bacillus cereus [12] = test: Bactericidal activity against Bacillus cereus ATCC 10987 at 16 uM measured upto 24 hrs by CLSI based broth microdilution method; type: functional, organism-based
Method in brief: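 Each well then used as a 10% inoculum into fresh cMHB and incubated at 37 °C for 24 h. No regrowth in the MIC range was scored bactericidal, regrowth bacteriostatic. Triplicate.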

Bacillus cereus [13] = test: Antibacterial activity against Bacillus cereus ATCC 10987 assessed as decrease in membrane integrity at 2x MIC incubated for 18 hrs by propidium iodide staining assay; type: functional, organism-based
Method in brief: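 B. cereus grown 18 h in LB at 37 °C, washed in 5 mM HEPES pH 7.4 + 5 mM glucose, OD600 0.5, loaded with 10 μg/mL propidium iodide for 10 min. […] Gramicidin S positive control; triplicate.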

Bacillus cereus [14] = test: Inhibition of electron transport chain in Bacillus cereus ATCC 10987 by measuring reduction of resazurin upto 120 min by resazurin dye based assay; details: DDE = dose-dependent effect
Method in brief: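 B. cereus grown in LB to OD600 1, washed and resuspended in cMHB at OD600 0.2 with 100 μg/mL resazurin. Compounds added at the indicated concentrations; resorufin fluorescence (ex/em 550/590 nm) read every 5 min for 125 min. CCCP at 400, 200, 100 μM positive control; untreated cells and medium with resazurin negative controls; triplicate.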

Erythrocyte = test: as §1; type: toxicity, cell-based; details: erythrocyte, 1 h, […]
Bacillus cereus [15] = test: Antibacterial activity against Bacillus cereus ATCC 10987 assessed as membrane potential change at 0.5 to 2X MIC incubated for 20 mins by DiSC3(5) staining based assay; type: functional, organism-based
Method in brief: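 B. cereus grown in LB to OD600 1, washed in glucose-HEPES pH 7.4, OD600 0.5, loaded with 2 μM DiSC3(5) for 20 min at 37 °C for baseline. […] Gramicidin S positive control; untreated cells and dye-only medium negative controls; triplicate.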

Bacillus cereus [16] = test: Antibacterial activity against Bacillus cereus ATCC 10987 assessed as reduction in intracellular ATP levels at 100 uM measured upto 120 min by BacTiter-Glo luminescent cell viability assay; type: functional, organism-based
Method in brief: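 B. cereus ATCC10987 was grown in LB at 37 °C to OD600 1, washed three times in G-HEPES, and resuspended in cMHB at OD600 0.25. Cells were exposed at 37 °C to compounds at 32 μM or to CCCP (100 μM, positive control). At 30, 60 and 120 min, BacTiter-Glo luminescence was read. ATP was normalised to OD600 and expressed as % of untreated cells. Run in triplicate.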

Compound: CC(C)(C)[Si](C)(C)Oc1cc(O)cc(/C=C/c2ccc(O)cc2)c1
- MIC (Bacillus cereus [1]): 16 µM (≈ 5.48 µg/mL)
- MIC (Bacillus cereus [2]): 16 µM (≈ 5.48 µg/mL)
- MIC (Enterococcus faecalis [3]): 8 µM (≈ 2.74 µg/mL)
- MIC (Enterococcus faecalis [4]): 16 µM (≈ 5.48 µg/mL)
- MIC (Enterococcus faecalis [5]): 16 µM (≈ 5.48 µg/mL)
- MIC (Staphylococcus aureus [6]): 16 µM (≈ 5.48 µg/mL)
- MIC (Staphylococcus aureus [7]): 16 µM (≈ 5.48 µg/mL)
- MIC (Staphylococcus aureus [8]): 16 µM (≈ 5.48 µg/mL)
- MIC (Clostridium beijerinckii): 26.6 µM (≈ 9.11 µg/mL)
- MIC (Clostridium botulinum): 16 µM (≈ 5.48 µg/mL)
- MIC (Clostridioides difficile): 26.6 µM (≈ 9.11 µg/mL)
- MIC [9]: 32 µM (≈ 11 µg/mL)
- MIC (Clostridium perfringens): 32 µM (≈ 11 µg/mL)
- MIC (Clostridium tetani): 6.6 µM (≈ 2.26 µg/mL)
- IC50 at 72 h [10]: 2.7 µM
- hemolysis at 1 h, […] [11]: 18.4%

Compound: GENTAMICIN
- MIC (Bacillus cereus [2]): 4 µM
- MIC (Enterococcus faecalis [5]): > 32 µM
- MIC (Staphylococcus aureus [6]): 1 µM
- MIC (Clostridioides difficile): > 32 µM
- MIC (Clostridium perfringens): > 32 µM

Compound: CCCCOc1cc(/C=C/c2ccc(OS(=O)(=O)O)cc2)cc(OS(=O)(=O)O)c1
- Activity (Bacillus cereus [12]): Active
- Activity (Bacillus cereus [13]): Active
- inhibition (Bacillus cereus [14]): Dde
- Activity (Erythrocyte): Non-Toxic
- Activity (Bacillus cereus [15]): Active

Compound: CC[Si](CC)(CC)Oc1cc(O)cc(/C=C/c2ccc(O)cc2)c1
- IC50 at 72 h [10]: 21.3 µM

Compound: N#CC(C#N)=NNc1cccc(Cl)c1
- Activity (Bacillus cereus [16]): Active
